Results taken from PMC4359053 (Journal of medicinal chemistry, 2015).
Read-outs that look alike come from different tables or passages of the source.

How the values were obtained:
[1] = tested on: BR+ and BR- cell lines; test: internalization of fluorescence-labeled paclitaxel by CFM and flow cytometry; assay type: cell-based; conditions: Figure S1
How it was run: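 After probe exposure, cells trypsinised if needed, washed twice in PBS and resuspended in PBS. Flow cytometry: 488 nm excitation, emission at 530 nm (30 nm bandpass, 515–545 nm), about 10,000 cells counted per experiment, FITC fluorescence distribution analysed. Confocal: two-photon laser-scanning microscope, 488 nm excitation, emission 527 ± 23 nm (505–550 nm bandpass), cells on uncoated coverslip slide.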

[2] = tested on: MX-1 human breast carcinoma cell line (BR+); test: standard MTT cytotoxicity assay, continuous incubation; assay type: cell-based
[3] = tested on: ID8 murine ovarian carcinoma cell line (BR+); test: as above; assay type: cell-based; conditions: read-out: Cytotoxicity IC50, ID8; incubation at 37 °C for 48 h
[4] = tested on: L1210FR murine lymphocytic leukemia cell line (BR+); test: as above; assay type: cell-based
[5] = tested on: L1210 murine lymphocytic leukemia cell line (BR−); test: as above; assay type: cell-based; conditions: read-out: Cytotoxicity IC50, L1210; incubation at 37 °C for 48 h
[6] = tested on: WI38 human lung fibroblast cell line (BR−); test: as above; assay type: cell-based
[7] = tested on: BR+ cancer cell lines (MX-1, L1210FR, ID8); test: MTT cytotoxicity, text summaries pooled over BR+ cancer cell lines; assay type: cell-based
How it was run: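 Adherent cells seeded at 8,000–10,000/well and held 24 h at 37 °C before dosing; leukemia cells at 0.5–0.8 × 10^4/well suspended directly in test solutions. Final 0.5–5,000 nM from DMSO stocks, 37 °C, 5% CO2, 48 h or 72 h. Assay 2: 24 h exposure, PBS wash, GSH-OEt (6 equiv. to conjugate) added, further 48 h. MTT 0.5 mg/mL in PBS, 3 h, 37 °C.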

[8] = tested on: MX-1 human breast carcinoma cell line (BR+); test: MTT Assay 2: 24 h incubation, PBS wash, GSH-OEt addition, further 48 h; assay type: cell-based; conditions: read-out: Cytotoxicity IC50, MX-1, Assay 2, GSH-OEt (6 equiv.), additional 48 h
How it was run: (§1)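 Cells grown in supplemented RPMI-1640 (5% FBS, 5% NuSerum, 1% PenStrep) at 37 °C, 5% CO2, then seeded at 0.5–1.5 × 10^4 cells/well. Test compound (from DMSO stock; DMSO ≤1%) was added for 24 h at 37 °C. Medium was then removed, cells were washed with PBS, and GSH-OEt (6 equiv. to conjugate) in fresh medium was added for 48 h more (72 h total). MTT (0.5 mg/mL, 3 h), formazan dissolved in acidic isopropanol/Triton X-100, A570. IC50 from four-parameter logistic fit; triplicate.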

[9] = tested on: L1210FR murine lymphocytic leukemia cell line (BR+); test: as above; assay type: cell-based; conditions: read-out: Cytotoxicity IC50, L1210FR, Assay 2, GSH-OEt (6 equiv.), additional 48 h
How it was run: as §1

[10] = tested on: L1210FR murine lymphocytic leukemia cell line (BR+); test: MTT Assay 3: 24 h incubation, GSH-OEt addition without washing, further 48 h; assay type: cell-based; conditions: read-out: Cytotoxicity IC50, L1210FR, Assay 3, GSH-OEt (6 equiv.) added without wash, additional 48 h
How it was run: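 L1210FR suspension cells in supplemented RPMI-1640 were exposed to test compound at 37 °C for 24 h; DMSO ≤1%. GSH-OEt (6 equiv.) in medium was then added directly, without washing, for a further 48 h (72 h total). Viability was read by MTT (0.5 mg/mL in PBS, 3 h, 37 °C), solubilized in 0.1 N HCl/isopropanol with 10% Triton X-100, at 570 nm. IC50 by four-parameter logistic fit; triplicate runs.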

[11] = tested on: L1210 (BR−) cells; test: internalization by confocal fluorescence microscopy and flow cytometry; assay type: cell-based, murine; conditions: 5 µM, 37 °C
[12] = tested on: WI38 (BR−) cells; test: as above; assay type: cell-based, human; conditions: 5 µM, 37 °C
[13] = tested on: BR+ cancer cell lines (L1210FR, MX-1, ID8); test: internalization by confocal fluorescence microscopy and flow cytometry; assay type: cell-based; conditions: 5 µM, 37 °C
How it was run: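 Adherent cells were seeded at 5 × 10^5 cells/mL overnight, then given medium containing 5 µM fluorescent probe. For leukemia cells, 1 mM DMSO stock was spiked into fresh suspensions to 5 µM final. Incubation ran 30 min–24 h at 37 °C; cells were then trypsinized as needed and washed twice in PBS. Flow cytometry used 488 nm excitation, 515–545 nm emission, ~10,000 cells. Confocal imaging used 488 nm excitation, 505–550 nm bandpass, 63× water objective.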

[14] = read-out: Cytotoxicity IC50, MX-1, Assay 1, 37 °C, 72 h, no GSH-OEt
[15] = read-out: Cytotoxicity IC50, MX-1, incubation at 37 °C for 48 h
[16] = read-out: Cytotoxicity IC50, L1210FR, Assay 1, 37 °C, 72 h, no GSH-OEt
[17] = read-out: Cytotoxicity IC50, L1210FR, incubation at 37 °C for 48 h
[18] = read-out: Cytotoxicity IC50, WI38, Assay 1, 37 °C, 72 h, no GSH-OEt
[19] = read-out: Cytotoxicity IC50, WI38, incubation at 37 °C for 48 h

Compound | internalization across BR+ and BR- cell lines [1] | IC50 [2, 14] | IC50 [2, 15] | IC50 [3] | IC50 [4, 16] | IC50 [4, 17] | IC50 [5] | IC50 [6, 18] | IC50 [6, 19] | IC50 ([7]; read-out: Cytotoxicity IC50, MX-1 and L1210FR, free drug, range, 72 h incubation (Assay 1)) | IC50 [8] | IC50 [9] | IC50 [10] | potency times lower than free taxoid 3 against three BR+ cancer cell lines ([7]; 48 h incubation) | cancer cell selectivity (BR-specificity), BR+ cancer cells vs BR− WI38 cells ([7]; Assay 2) | IC50 ([7]; read-out: Cytotoxicity IC50, BR+ cancer cells (MX-1, L1210FR), Assay 2, range, 24 h, PBS wash, GSH-OEt, additional 48 h) | internalization into L1210 cells [11] | internalization into WI38 cells [12] | internalization into BR+ cancer cell lines [13]
7-(4-Fluoresceinyl)butanoylpaclitaxel [compound 6] | nonspecific internalization |  |  |  |  |  |  |  |  |  |  |  |  |  |  |  |  |  | 
CC(=O)O[C@@]12CO[C@@H]1C[C@H](O)[C@@]1(C)C(=O)[C@H](OC(=O)C3CC3)C3=C(C)[C@@H](OC(=O)[C@H](O)[C@H](C=C(C)C)NC(=O)OC(C)(C)C)C[C@@](O)([C@@H](OC(=O)c4ccccc4)[C@H]21)C3(C)C [Taxoid 3, SB-T-1214, reference compound] |  | 2.66 ± 0.16 nM | 4.13 ± 2.59 nM | 0.17 ± 0.14 nM | 2.32 ± 1.41 nM | 4.18 ± 1.8 nM | 7.05 ± 1.38 nM | 4.89 ± 2.24 nM | 5.23 ± 0.27 nM | 2.32 to 2.66 nM |  |  |  |  |  |  |  |  | 
Biotin-(SS-Linker)-SB-T-1214 [conjugate 4] |  | 4.66 ± 0.87 nM | 15.4 ± 4.2 nM | 4.32 ± 1.58 nM | 12.3 ± 2.8 nM | 13.4 ± 6.8 nM | 481 ± 34 nM | 645 ± 97 nM | 670 ± 89 nM |  | 3.85 ± 0.14 nM | 5.15 ± 2.85 nM | 2.92 ± 2.34 nM | 3–30 times | two-orders of magnitude difference | 3.85 to 6.6 nM |  |  | 
Biotin-NH-PEG3-(CH2)2-NH-FITC [probe 5] |  |  |  |  |  |  |  |  |  |  |  |  |  |  |  |  | no appreciable internalization | no appreciable internalization | highly target-specific and efficient internalization
